Assay results taken from ChEMBL document CHEMBL1154067, “Antiviral and cytotoxic activities of aminoarylazo compounds and aryltriazene derivatives” (Bioorg Med Chem, 2009).
pEC50: −log10 of the molar value. Activity calls are given as the source filed them. How the calls were made is not given here.

Columns and labels:
[1] = tested on: Vesicular stomatitis virus; test: Antiviral activity against Vesicular stomatitis virus after 2 days by plaque reduction assay; type: functional, organism-based
[2] = tested on: Respiratory syncytial virus; test: Antiviral activity against Respiratory syncytial virus A2 infected in Vero-76 cells after 5 days by plaque reduction assay; type: functional, organism-based; conditions: human respiratory syncytial virus, A2, Vero 76, 120 h
Poliovirus 1 = test: Antiviral activity against Human poliovirus 1 strain Sabin after 2 days by plaque reduction assay; type: functional; conditions: Enterovirus C, 48 h
[3] = tested on: Mammalian orthoreovirus 1; test: Antiviral activity against Reovirus-1 infected in BHK-21 cells assessed as inhibition of virus-induced cytopathicity after 3 to 4 days by MTT assay; type: functional, organism-based; conditions: Mammalian orthoreovirus 1, BHK-21
Procedure, shortened: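 BHK-21 cells seeded at 5 × 10^4 cells/well, grown overnight to confluent monolayers at 37 °C in 5% CO2, then infected at m.o.i. 0.01 in serum-free medium. One hour later, MEM Earle's with 1% final inactivated FCS added, with or without serial compound dilutions. Viability read by MTT after 3–4 days at 37 °C. EC50 is the concentration giving 50% protection from cytopathogenicity.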

[4] = Cytotoxicity against hamster BHK21 cells assessed as reduction in cell viability after 48 to 96 hrs by MTT assay; type: cell-based, Mesocricetus auratus, BHK-21; conditions: bhk-21
Procedure, shortened: (§1)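 Mock-infected cells in maintenance medium, MDBK at 6 × 10^5 and BHK at 1 × 10^6 cells/mL initial density, with or without serial compound dilutions. Run in parallel with antiviral assays. Viability by MTT after 48–96 h at 37 °C, 5% CO2. CC50 = concentration reducing viability 50%.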

Coxsackievirus B2 = test: Antiviral activity against Coxsackie virus type B2 virus infected in african green monkey Vero-76 cells after 3 days by plaque reduction assay; type: functional, organism-based; conditions: Enterovirus B, Vero 76, 72 h
Procedure, shortened: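 Vero 76 cells seeded at 2 × 10^5 cells/well, grown overnight to confluence at 37 °C in 5% CO2, then infected at 50–100 PFU/well. Unadsorbed virus removed. Overlay of DMEM with 1% inactivated FCS and 0.75% methylcellulose, with or without serial compound dilutions. After 3 days at 37 °C, fixed and stained with crystal violet in PBS/50% ethanol; plaques counted. EC50 is the concentration reducing plaque number by 50%.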

Vero = test: Cytotoxicity against african green monkey Vero 76 cells by crystal violet staining; type: cell-based; conditions: chlorocebus sabaeus, vero
Procedure, shortened: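 Mock-infected Vero 76 seeded at 4 × 10^5 cells/mL, run in parallel with plaque assays, with or without serial compound dilutions. Cell number of monolayers determined by crystal violet staining. CC50 = concentration reducing viable cell number 50%.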

Vaccinia virus = test: Antiviral activity against Vaccinia virus after 3 days by plaque reduction assay; type: functional, organism-based; conditions: Orthopoxvirus vaccinia
[5] = Cytotoxicity against MDBK cells after 48 to 96 hrs by MTT assay; type: cell-based, Bos taurus; conditions: cattle, mdbk; procedure, shortened: as §1
Yellow fever virus = test: Antiviral activity against Yellow fever virus infected in BHK-21 cells assessed as inhibition of virus-induced cytopathicity after 3 to 4 days by MTT assay; type: functional, organism-based
[6] = tested on: Human immunodeficiency virus 1; test: Antiviral activity against HIV1 infected in human MT4 cells assessed as inhibition of virus-induced cytopathicity after 4 days by MTT assay; type: functional, organism-based
MT4 = test: Cytotoxicity against human MT4 cells after 96 hrs by MTT assay; type: cell-based; conditions: mt4, 96 h
Procedure, shortened: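 Exponentially growing mock-infected MT-4 seeded at 1 × 10^5 cells/mL in RPMI-1640 with 10% FCS, penicillin and streptomycin. Incubated with or without serial compound dilutions at 37 °C, 5% CO2. Viability by MTT after 96 h. CC50 = concentration reducing viability 50%.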

Human alphaherpesvirus 1 = test: Antiviral activity against HSV1 infected in Vero-76 cells after 3 days by plaque reduction assay; type: functional, organism-based; conditions: Human alphaherpesvirus 1, Vero 76, 72 h

In the case of `CN1CCN(/N=N/c2cc(F)ccc2F)CC1`, the Activity [1] was “inactive”, the pEC50 [2] was under 4.00 and the pEC50 (Poliovirus 1) was under 4.00. For the same compound, the pEC50 [3] was 4.52, the CC50 [4] was over 100 µM and the pEC50 (Coxsackievirus B2) was 4.15. The CC50 (Vero) was at least 100 µM, the Activity (Vaccinia virus) was “inactive” and the CC50 [5] was over 100 µM. The pEC50 (Yellow fever virus) was 4.30, the inhibition [6] was “inactive” and the CC50 (MT4) was over 100 µM. For the same compound, the pEC50 (Human alphaherpesvirus 1) was 4.19.
For `Fc1ccc(F)c(/N=N/N2CCCC2)c1`, the Activity [1] was “inactive”, the pEC50 [2] was under 4.00 and the pEC50 (Poliovirus 1) was 4.36. The pEC50 [3] was under 4.00, the CC50 [4] was over 100 µM and the pEC50 (Coxsackievirus B2) was 4.46. For the same compound, the CC50 (Vero) was over 100 µM, the Activity (Vaccinia virus) was “inactive” and the CC50 [5] was over 100 µM. For the same compound, the pEC50 (Yellow fever virus) was under 4.00, the inhibition [6] was “inactive” and the CC50 (MT4) was over 100 µM. For the same compound, the pEC50 (Human alphaherpesvirus 1) was under 4.00.
In the case of `c1ccc(/N=N/N2CCCCC2)cc1`, the Activity [1] was “inactive”, the pEC50 [2] was under 4.00 and the pEC50 (Poliovirus 1) was under 4.00. It also gave a pEC50 [3] of under 4.00, a CC50 [4] of over 100 µM and a pEC50 (Coxsackievirus B2) of under 4.00. The CC50 (Vero) was over 100 µM, the Activity (Vaccinia virus) was “inactive” and the CC50 [5] was over 100 µM. The pEC50 (Yellow fever virus) was under 4.00, the inhibition [6] was “inactive” and the CC50 (MT4) was over 100 µM. The pEC50 (Human alphaherpesvirus 1) was under 4.00.
In the case of `O=C1CCN(/N=N/c2ccccc2)CC1`, the Activity [1] was “inactive”, the pEC50 [2] was under 4.22 and the pEC50 (Poliovirus 1) was under 4.22. The pEC50 [3] was under 4.05, the CC50 [4] was 90 µM and the pEC50 (Coxsackievirus B2) was 4.89. For the same compound, the CC50 (Vero) was 60 µM, the Activity (Vaccinia virus) was “inactive” and the CC50 [5] was at least 100 µM. For the same compound, the pEC50 (Yellow fever virus) was under 4.05, the inhibition [6] was “inactive” and the CC50 (MT4) was over 100 µM. It also gave a pEC50 (Human alphaherpesvirus 1) of under 4.22.
With `CCOC(=O)N1CCN(/N=N/c2ccccc2)CC1` the Activity [1] was “inactive”, the pEC50 [2] was under 4.05 and the pEC50 (Poliovirus 1) was under 4.05. It also gave a pEC50 [3] of under 4.00, a CC50 [4] of over 100 µM and a pEC50 (Coxsackievirus B2) of 4.52. The CC50 (Vero) was 90 µM, the Activity (Vaccinia virus) was “inactive” and the CC50 [5] was over 100 µM. The pEC50 (Yellow fever virus) was under 4.00, the inhibition [6] was “inactive” and the CC50 (MT4) was 100 µM. The pEC50 (Human alphaherpesvirus 1) was under 4.05.
`c1ccc(N=NNc2ccccc2)cc1` showed a CC50 [4] of over 100 µM, a CC50 (Vero) of 90 µM and a CC50 [5] of over 100 µM. The CC50 (MT4) was 47 µM.
In the case of `O=[N+]([O-])c1cccc(/N=N/N2CCCCC2)c1`, the Activity [1] was “inactive”, the pEC50 [2] was under 4.08 and the pEC50 (Poliovirus 1) was under 4.08. For the same compound, the pEC50 [3] was under 4.00, the CC50 [4] was over 100 µM and the pEC50 (Coxsackievirus B2) was under 4.08. For the same compound, the CC50 (Vero) was 83 µM, the Activity (Vaccinia virus) was “inactive” and the CC50 [5] was over 100 µM. For the same compound, the pEC50 (Yellow fever virus) was under 4.00, the inhibition [6] was “inactive” and the CC50 (MT4) was over 100 µM. For the same compound, the pEC50 (Human alphaherpesvirus 1) was under 4.08.
For `Clc1cccc(/N=N/N2CCCCC2)c1`, the Activity [1] was “inactive”, the pEC50 [2] was under 4.00 and the pEC50 (Poliovirus 1) was under 4.00. For the same compound, the pEC50 [3] was under 4.00, the CC50 [4] was over 100 µM and the pEC50 (Coxsackievirus B2) was under 4.00. The CC50 (Vero) was over 100 µM, the Activity (Vaccinia virus) was “inactive” and the CC50 [5] was over 100 µM. For the same compound, the pEC50 (Yellow fever virus) was under 4.00, the inhibition [6] was “inactive” and the CC50 (MT4) was over 100 µM. The pEC50 (Human alphaherpesvirus 1) was under 4.00.
In the case of `Brc1ccc(/N=N/N2CCCCC2)cc1`, the Activity [1] was “inactive”, the pEC50 [2] was 4.14 and the pEC50 (Poliovirus 1) was under 4.00. The pEC50 [3] was under 4.00, the CC50 [4] was over 100 µM and the pEC50 (Coxsackievirus B2) was 4.60. The CC50 (Vero) was over 100 µM, the Activity (Vaccinia virus) was “inactive” and the CC50 [5] was over 100 µM. The pEC50 (Yellow fever virus) was under 4.00, the inhibition [6] was “inactive” and the CC50 (MT4) was over 100 µM. For the same compound, the pEC50 (Human alphaherpesvirus 1) was under 4.00.
In the case of `FC(F)(F)c1cccc(/N=N/N2CCCC2)c1`, the Activity [1] was “inactive”, the pEC50 [2] was under 4.00 and the pEC50 (Poliovirus 1) was under 4.00. It also gave a pEC50 [3] of under 4.00, a CC50 [4] of over 100 µM and a pEC50 (Coxsackievirus B2) of under 4.00. The CC50 (Vero) was over 100 µM, the Activity (Vaccinia virus) was “inactive” and the CC50 [5] was over 100 µM. The pEC50 (Yellow fever virus) was under 4.00, the inhibition [6] was “inactive” and the CC50 (MT4) was over 100 µM. The pEC50 (Human alphaherpesvirus 1) was under 4.00.
With `Clc1ccc(/N=N/N2CCCC2)cc1` the Activity [1] was “inactive”, the pEC50 [2] was under 4.00 and the pEC50 (Poliovirus 1) was 4.38. It also gave a pEC50 [3] of under 4.00, a CC50 [4] of over 100 µM and a pEC50 (Coxsackievirus B2) of under 4.00. For the same compound, the CC50 (Vero) was over 100 µM, the Activity (Vaccinia virus) was “inactive” and the CC50 [5] was over 100 µM. For the same compound, the pEC50 (Yellow fever virus) was under 4.00, the inhibition [6] was “inactive” and the CC50 (MT4) was over 100 µM. It also gave a pEC50 (Human alphaherpesvirus 1) of under 4.00.
